# Results published in ChEMBL document CHEMBL4665829, “Synthesis, Structure-Activity Relationship, and Antimalarial Efficacy of 6-Chloro-2-arylvinylquinolines” (J Med Chem, 2020).
# Active and inactive are the calls of the source. The calls are words filed in the database; no cut-off is given here.
# Experiments:
# [1] = Drug level in mouse liver microsomes treated with N1,N1-diethyl-N4-(6-methoxy-2-(4-nitrostyryl)quinolin-4-yl)pentane-1,4-diamine measured up to 60 mins by LC-MS analysis; type: ADME, Microsome; settings: 1 h
# Summary of the method: (§1)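 Microsomal incubations: mouse liver microsomes at 0.5 mg/mL, 1 μM compound, pH 7.4 phosphate, 37 °C, NADPH-regenerating system. The metabolite mixture was analysed by LC–MS after 15, 30 and 60 min.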
# Plasmodium falciparum [2] = test: Antiplasmodial activity against chloroquine-resistant Plasmodium falciparum Dd2 infected in human erythrocytes assessed as reduction in microbial growth after 72 hrs by SYBR green I staining based fluorescence assay; type: functional, organism-based; settings: Dd2, Erythrocyte
# Summary of the method: (§2)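 SYBR Green I assay: twofold serial dilutions on P. falciparum cultures at 1% parasitemia, 1% hematocrit, 37 °C, 5% CO₂, 72 h, max 0.1% DMSO. DMSO and CQ as growth and inhibition controls. Plates frozen at −80 °C, thawed, lysed in Tris/saponin/EDTA/Triton buffer with 0.01% SYBR Green I, 1 h dark at room temperature. Fluorescence read at 485 ex/530 em. EC50 by nonlinear dose–response fit.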
# [3] = Selectivity index, ratio of EC50 for cytotoxicity against human HepG2 cells to antiplasmodial activity against chloroquine-resistant Plasmodium falciparum Dd2; type: toxicity, cell-based; settings: read-out: Ratio EC50
# Plasmodium falciparum [4] = test: Antiplasmodial activity against chloroquine-sensitive Plasmodium falciparum 3D7 infected in human erythrocytes assessed as reduction in microbial growth after 72 hrs by SYBR green I staining based fluorescence assay; type: functional, organism-based; settings: for EC50: 3D7, Erythrocyte; for Activity: Erythrocyte; summary of the method: as §2
# [5] = Resistant index, ratio of EC50 for antiplasmodial activity against chloroquine-resistant Plasmodium falciparum Dd2 to antiplasmodial activity against chloroquine-sensitive Plasmodium falciparum 3D7; type: functional
# HepG2 = test: Cytotoxicity against human HepG2 cells assessed as reduction in cell viability after 48 hrs by MTS assay; type: cell-based; settings: HepG2, 48 h
# Summary of the method: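 HepG2 cells were seeded at 2250 per well and grown 24 h at 37 °C, 5% CO₂. Serial dilutions starting at 25 μM were added for a further 48 h. MTS was then added for 3 h at 37 °C and absorbance read at 490 nm. EC₅₀ came from nonlinear dose–response fits.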
# [6] = Stability of compound in mouse liver microsomes assessed as parent compound remaining at 1 uM after 60 mins in presence of NADPH by LC-MS analysis; type: ADME, Microsome; settings: 1 h
# Summary of the method: (§3)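 Mouse liver microsomes (0.5 mg/mL final protein) in 0.1 M phosphate, pH 7.4, with compound at 1 μM, 37 °C with shaking. Aliquots were quenched in cold acetonitrile and centrifuged; LC–MS gave parent peak area at 60 min relative to 0 min.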
# [7] = Intrinsic clearance in mouse liver microsomes assessed as parent compound at 1 uM after 60 mins in presence of NADPH by LC-MS analysis; type: ADME, Microsome; summary of the method: as §3
# [8] = Half life in mouse liver microsomes at 1 uM after 60 mins in presence of NADPH by LC-MS analysis; type: ADME, Microsome; settings: 1 h; summary of the method: as §3
# Hemozoin [9] = test: Inhibition of beta-hematin formation at 12.5 to 200 uM after 16 hrs by inverted microscopic analysis; settings: dose microM 12.5-200, time 16.0 hrs
# Summary of the method: (§4)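 Hemin (2 mM stock in 0.1 M NaOH; 100 μM final), propionate buffer pH 5.2 and sonicated phosphatidylcholine were incubated with a compound concentration series for 16 h at 37 °C with gentle shaking. Crystals were imaged by inverted microscope before quenching with 7.5% SDS in bicarbonate, pH 9.1. Free hemin was measured at 405 nm against a 0–16 μM calibration. Three independent experiments.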
# [10] = Drug level in mouse liver microsomes treated with N1-(6-chloro-2-(4-fluorostyryl)quinolin-4-yl)-N2,N2-dimethylethane-1,2-diamine measured up to 60 mins by LC-MS analysis; type: ADME, Microsome; settings: 1 h; summary of the method: as §1
# [11] = Drug level in mouse liver microsomes treated with 6-chloro-N-(4-morpholinobutyl)-2-(2-(pyridin-4-yl)vinyl)quinolin-4-amine measured up to 60 mins by LC-MS analysis; type: ADME, Microsome; settings: 1 h; summary of the method: as §1
# Plasmodium falciparum [12] = test: Antiplasmodial activity against synchronous gametocyte late stage of Plasmodium falciparum 3D7 harboring luc7 incubated for 72 hrs by ONE-Glo luciferase assay; type: functional, organism-based; settings: 3D7, 72 h
# Summary of the method: (§5)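 Gametocytes of P. falciparum 3D7 luc7 induced by nutrient starvation, cultured in heparin medium to remove asexual stages, Percoll-purified as early (II–III) or late (IV–V) stage. 50,000 gametocytes/well exposed 72 h to a 19-point gradient, 0.038 nM–10 μM. ONE-Glo luciferase read after 5 min. EC50 by nonlinear curve fit; three experiments.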
# Plasmodium falciparum [13] = test: Antiplasmodial activity against synchronous gametocyte early stage of Plasmodium falciparum 3D7 harboring luc7 incubated for 72 hrs by ONE-Glo luciferase assay; type: functional, organism-based; settings: 3D7, 72 h; summary of the method: as §5
# Hemozoin [14] = test: Inhibition of beta-hematin formation after 16 hrs by inverted microscopic analysis; settings: dose microM 12.5-200, time 16.0 hrs; summary of the method: as §4
# Plasmodium berghei [15] = test: Antiplasmodial activity against Plasmodium berghei ANKA expressing luciferase infected in Swiss Webster mouse at 25 mg/kg, po for 5 days using monophosphate salt form of compound by luminescence based assay; type: functional, organism-based; settings: time 5.0 day
# Summary of the method: (§6)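 Female Swiss Webster mice got 10³ RBC infected with luciferase-expressing P. berghei ANKA. From 48 h post-infection, groups of five were gavaged once daily for 5 days in 2% methylcellulose/0.5% Tween 80, against a vehicle control. On day 7, mice received 150 mg/kg D-luciferin in PBS, and bioluminescence was imaged by IVIS as a measure of parasite load.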
# Plasmodium berghei [16] = test: Antiplasmodial activity against Plasmodium berghei ANKA expressing luciferase infected in Swiss Webster mouse at 100 mg/kg, po for 5 days using monophosphate salt form of compound by luminescence based assay; type: functional, organism-based; settings: time 5.0 day; summary of the method: as §6
# Plasmodium falciparum [17] = test: Parasiticidal activity against chloroquine-resistant Plasmodium falciparum Dd2 infected in RBC assessed as reduction in parasitemia at 5 times of EC50 incubated for 6 to 48 hrs followed by compound washout and then incubated for 96 hrs by Giemsa staining based microscopic analysis; type: functional, organism-based; settings: time hrs 6-48
# Summary of the method: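 Controls: 0.15% DMSO, DHA 50 nM, atovaquone 6.6 nM. Drug removed by three RPMI washes, then parasitemia followed daily for 96 h by Giemsa thin smears. Three independent biological replicates.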
# Plasmodium falciparum [18] = test: Antiplasmodial activity against late trophozoite synchronized chloroquine-resistant Plasmodium falciparum Dd2 reduction in microbial growth at 5 times of EC50 after 12 hrs by YOYO-1 staining-based flow cytometric analysis; type: functional, organism-based
# Summary of the method: (§7)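 Dd2 cultures tightly synchronized by magnetic separation and sorbitol were dosed at 5 × EC50 at 6, 18, 30 or 42 h post-invasion. Controls: DHA 50 nM, atovaquone 6.6 nM, DMSO 0.1%. Sampled every 12 h for Giemsa thin smears and for flow cytometry: glutaraldehyde/paraformaldehyde fixation, Triton permeabilization, RNAse, 500 nM YOYO-1, 500,000 events/sample. Three independent biological replicates.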
# Plasmodium falciparum [19] = test: Antiplasmodial activity against late trophozoite synchronized chloroquine-resistant Plasmodium falciparum Dd2 reduction in microbial growth at 5 times of EC50 after 12 hrs by Giemsa staining-based microscopic analysis; type: functional, organism-based; summary of the method: as §7
Structure (SMILES),EC50 (Plasmodium falciparum [2]),selectivity ratio [3],EC50 (Plasmodium falciparum [4]),Ratio EC50 [5],EC50 (HepG2),Stabilty [6],CLH [7],t1/2 [8],further results
CCNCCCC(C)Nc1cc(/C=C/c2ccc([N+](=O)[O-])cc2)nc2ccc(OC)cc12 (stereo not given),–,–,–,–,–,–,–,–,Drug uptake [1]: Active
CN(C)CCNc1cc(/C=C/c2ccccc2F)nc2ccc(Cl)cc12,26 nM,186,55.9 nM,0.5,4.83 µM,–,–,–,–
CN(C)CCNc1cc(/C=C/c2ccncc2)nc2ccc(Cl)cc12,28.8 nM,212,56.6 nM,0.5,6.11 µM,15.5%,62.2 µL/min/mg,22.3 min,–
CN(C)CCNc1cc(/C=C/c2cccc(F)c2)nc2ccc(Cl)cc12,5.9 nM,810,23 nM,0.3,4.78 µM,38.2%,32.1 µL/min/mg,43.2 min,–
Fc1ccc(/C=C/c2cc(NCCCCN3CCOCC3)c3cc(Cl)ccc3n2)cc1,2.4 nM,1480,6.9 nM,0.3,3.55 µM,15.4%,62.4 µL/min/mg,22.2 min,–
CCN(CC)CCCC(C)Nc1ccnc2cc(Cl)ccc12 (stereo not given) [CHLOROQUINE],174 nM,–,17.8 nM,–,10.4 µM,–,–,–,inhibition (Hemozoin [9]): Active
CNCCNc1cc(/C=C/c2ccc(F)cc2)nc2ccc(Cl)cc12,–,–,–,–,–,–,–,–,Drug uptake [10]: Active
COc1ccc2nc(/C=C/c3cc(OC)c(OC)c(OC)c3)cc(NCCN(C)C)c2c1,74.2 nM,–,–,> 1.3,–,–,–,–,Activity (Plasmodium falciparum [4]): Active
OCCNCCCCNc1cc(/C=C/c2ccncc2)nc2ccc(Cl)cc12,–,–,–,–,–,–,–,–,Drug uptake [11]: Active
CN(C)c1ccc2nc3ccc(N(C)C)cc3[s+]c2c1 [METHYLENE BLUE ANHYDROUS],–,–,–,–,–,–,–,–,EC50 (Plasmodium falciparum [12]): 107 nM; EC50 (Plasmodium falciparum [13]): 74.7 nM
Clc1ccc2nc(/C=C/c3ccncc3)cc(NCCCCN3CCOCC3)c2c1,9.9 nM,561,20.8 nM,0.5,5.67 µM,5.6%,96.2 µL/min/mg,14.4 min,–
FC(F)(F)c1ccc(/C=C/c2cc(NCCCCN3CCOCC3)c3cc(Cl)ccc3n2)cc1,30.7 nM,332,73.8 nM,0.4,10.2 µM,52.7%,21.4 µL/min/mg,64.9 min,–
NCCNc1cc(/C=C/c2ccc(F)cc2)nc2ccc(Cl)cc12,–,–,–,–,–,–,–,–,Drug uptake [10]: Active
CN1CCN(CCNc2cc(/C=C/c3ccc(F)cc3)nc3ccc(Cl)cc23)CC1,15.3 nM,209,15.7 nM,1,3.2 µM,50.2%,23 µL/min/mg,60.3 min,EC50 (Plasmodium falciparum [12]): 2500 nM; inhibition (Hemozoin [14]): Dose-dependent effect; Activity (Plasmodium berghei [15]): inactive; EC50 (Plasmodium falciparum [13]): 910 nM; Activity (Plasmodium berghei [16]): Active; Activity (Plasmodium falciparum [17]): Active; Activity (Plasmodium falciparum [18]): Active; Activity (Plasmodium falciparum [19]): Active
Fc1ccc(/C=C/c2cc(NCCCCN3CCOCC3)c3cc(Cl)ccc3n2)cc1F,25.5 nM,241,27.6 nM,0.9,10.4 µM,19.9%,53.7 µL/min/mg,25.8 min,–
NCCCCNc1cc(/C=C/c2ccncc2)nc2ccc(Cl)cc12,–,–,–,–,–,–,–,–,Drug uptake [11]: Active
CCN(CC)CCCC(C)Nc1cc(/C=C/c2ccc([N+](=O)[O-])cc2)nc2ccc(O)cc12 (stereo not given),–,–,–,–,–,–,–,–,Drug uptake [1]: Active
COc1ccc2nc(/C=C/c3ccc(OC)c(OC)c3)cc(NCCN(C)C)c2c1,187 nM,–,–,> 1.3,–,–,–,–,Activity (Plasmodium falciparum [4]): Active
Fc1ccc(/C=C/c2cc(NCCN3CCOCC3)c3cc(Cl)ccc3n2)cc1,24.2 nM,711,41.8 nM,0.6,17.2 µM,–,–,–,–
CN1CCN(CCCCNc2cc(/C=C/c3ccncc3)nc3ccc(Cl)cc23)CC1,33.4 nM,251,36.1 nM,0.9,8.38 µM,–,–,–,–
Fc1ccc(/C=C/c2cc(NCc3ccccn3)c3cc(Cl)ccc3n2)cc1,156 nM,127,248 nM,0.6,19.8 µM,52.9%,21.2 µL/min/mg,65.3 min,–
